Laboratory results taken from ChEMBL document CHEMBL4513216, “Probing the Open Global Health Chemical Diversity Library for Multistage-Active Starting Points for Next-Generation Antimalarials” (ACS Infect Dis, 2020).

Assay: Toxicity liver stage against HepG2, at 10uM
Type: cell-based
Set-up: test concentration 10 uM, cell line HepG2-A16-CD81EGFP
Settings: human, HepG2-A16-CD81EGFP cells; read-out: INHIBITION
How it was run: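 Uninfected HepG2-A16-CD81EGFP cells, 3 × 10^3 per well, 1536-well, plated on prespotted compound at 10 μM final, parasite-free screening media added to match infected plates; puromycin 10 μM positive, DMSO 0.5% negative; run in parallel with 48 h PbLuc assay at 37 °C, 5% CO2; viability by CellTiter-Glo luminescence, normalized to controls.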

| SMILES | cytotoxicity at 10 µM [%] |
| --- | --- |
| O=C(NCC1(O)CCOCC1)c1ccc(F)cc1 | -9.52 |
| CN(C)C(=O)N1C[C@@H]2COC[C@]2(c2nnc(C3CC3)o2)C1 | -4.05 |
| Cc1cnc(NC(=O)CSC2CCc3ccccc3NC2=O)s1 (stereo not given) | -2.34 |
| Cc1c(Cl)c(C(=O)NC(C)CN2CCOCC2)nn1C (stereo not given) | -1.77 |
| COc1ccc(CNC(Cc2ccsc2)c2ncccc2C)cc1OC (stereo not given) | 0.735 |
| CCCn1ccnc1-c1cccc(NC(=O)C2CCCOC2)c1 (stereo not given) | -2.43 |
| Clc1cc(CN2CCCN3CCCC3C2)c2ncccc2c1 (stereo not given) | 19.5 |
| CCN(Cc1nc(-c2ccco2)no1)Cc1cccc2c1OCO2 | 8.33 |
| CC(C)N(C)S(=O)(=O)NCc1cccnc1N(C)C | 2.57 |
| CCc1nc(CN2CCCN(C(=O)Cc3cccs3)CC2)cs1 | 2.55 |
| Cc1sc2nc(C(F)(F)F)nc(N3CCN(S(C)(=O)=O)CC3)c2c1C | -8.07 |
| NC(c1ccc(F)cc1)c1cccs1 (stereo not given) | 15.6 |
| Cc1cnn(CCNC(C)c2nnc(-c3ccccc3)o2)c1 (stereo not given) | -2.4 |
| OCCNC1CCc2cc3c(cc21)OCCO3 (stereo not given) | -5.82 |
| Cc1cccc(N2CCN(C(=O)c3c(C)nn(C)c3C)CC2)c1C | -7.28 |
| CCCNC(=O)c1cccc(CNCc2csc(C(C)C)n2)c1 | 6.14 |
| CC(=O)NS(=O)(=O)c1ccc(F)c(C(F)(F)F)c1 | -4.73 |
| CC(C)N(Cc1ccc(C#N)cc1)C(=O)NCCNc1ncccn1 | 3.78 |
| O=C(Cc1ccc(F)cc1)NCCNS(=O)(=O)C1CCCC1 | 9.31 |
| CC1c2ncc(COc3cccnc3)n2CCN1Cc1ccco1 (stereo not given) | -105 |
| Cc1ccoc1C(=O)N1CC[C@H]2C[C@H](c3nnc(C4CC4)o3)O[C@@H]2C1 | -105 |
| CN(C)C(=O)c1cccnc1N1CCOC(c2ccc(Cl)cc2)C1 (stereo not given) | 9.39 |
| Oc1ccccc1CN1CCC(n2cc(-c3ccc(F)cc3)nn2)CC1 | -2.68 |

| SMILES | cytotoxicity at 10 µM [%] |
| --- | --- |
| Cc1cc(C(=O)NCc2cccnc2N2CCCC(O)C2)c(C)o1 (stereo not given) | 16.3 |
| O=C(c1cc(=O)n(-c2ccccc2)[nH]1)N1CCCC(c2ccn[nH]2)C1 (stereo not given) | -2.21 |
| COc1ccc(OC2CCN(c3ccncc3)CC2)cc1 | 2.1 |
| Oc1cccc(CN2CCN(C3CCc4ccccc4C3)CC2)c1 (stereo not given) | 6.42 |
| NC(=O)CN1CCC(C(=O)NCc2nc(-c3ccc(F)cc3)cs2)CC1 | -5.79 |
| O=C(c1cc2c([nH]c1=O)CCC2)N1CCCCC1c1cccc(F)c1 (stereo not given) | -6.22 |
| CCCN1CCc2[nH]cnc2C12CCN(C(=O)CCn1cccn1)CC2 | 7.36 |
| COC[C@]1(O)CCN(C(=O)c2cccc(CN(C)C)c2)CC1(C)C | 3.26 |
| O=C(NC1CC1)c1nc(Cn2c(C(F)F)nc3ccccc32)no1 | 7.59 |
| COc1cc(N2CCOC(c3ccc(F)cc3)C2)ncn1 (stereo not given) | 15.3 |
| CCC(CO)N(CC=C(C)C)Cc1ccsc1 (stereo not given) | 6.07 |
| Cc1cc(C)c2cc(CNCC3CCCO3)c3nn(C)c(=O)n3c2c1 (stereo not given) | -4.63 |
| O=C(CN1C=Nc2ccccc2S1(=O)=O)NCCCc1ccccc1 | -3.54 |
| CN(CCOc1cccc(F)c1)Cc1nc2c(cnn2C)c(=O)[nH]1 | -0.966 |
| NC(=O)C1CCN(Cc2csc(-c3ncccn3)n2)CC1 | -6.04 |
| Fc1cccc(F)c1Cn1c(C2CCNCC2)cc2cccnc21 | -3.4 |
| Cc1noc(C)c1CN1CC[C@H]2OCC[C@@H](C(=O)NCC3CC3)[C@H]2C1 | 1.27 |
| CN1CCN(Cc2cn3c(n2)CN(C(=O)c2cccn2C)CC3)CC1 | 2.89 |
| Cn1cc(C(=O)NCc2cn3c(n2)CN(C2CCOCC2)CC3)cn1 | 11.2 |
| Cc1cnc(N2CCC3(CC(=O)N(Cc4csc(C)n4)C3)C2)nc1 (stereo not given) | -0.211 |
| CC(C)=CCN1C[C@@H]2CC[C@H]1CN(Cc1coc(C)n1)C2 | 1.25 |
| CCCn1nccc1NC(=O)CN1CCc2cnc(C(C)C)nc2C1 | -5.59 |
